These results are taken from ChEMBL document CHEMBL4257536, “Pharmacophore-based tailoring of biphenyl amide derivatives as selective 5-hydroxytryptamine 2B receptor antagonists” (Medchemcomm, 2018).

By Ki is commonly meant a measure of affinity in units of concentration, obtained from inhibition or displacement. A high value points to weaker binding. Usually half-life stands for how long it takes for the measured level to halve. By inhibition is commonly meant the drop in the measured response relative to a control, in per cent. A word on the Papp B→A: it is the apparent permeability from the basolateral to the apical side of a cell layer. What is called Papp A→B is how fast a substance crosses the layer from the apical side. One may read the IC50 as the midpoint of a concentration-inhibition curve.

Data set [1] concerns the target T1, 5-hydroxytryptamine receptor 3A (Homo sapiens, UniProt P46098).
T1 sequence (P46098 whole entry): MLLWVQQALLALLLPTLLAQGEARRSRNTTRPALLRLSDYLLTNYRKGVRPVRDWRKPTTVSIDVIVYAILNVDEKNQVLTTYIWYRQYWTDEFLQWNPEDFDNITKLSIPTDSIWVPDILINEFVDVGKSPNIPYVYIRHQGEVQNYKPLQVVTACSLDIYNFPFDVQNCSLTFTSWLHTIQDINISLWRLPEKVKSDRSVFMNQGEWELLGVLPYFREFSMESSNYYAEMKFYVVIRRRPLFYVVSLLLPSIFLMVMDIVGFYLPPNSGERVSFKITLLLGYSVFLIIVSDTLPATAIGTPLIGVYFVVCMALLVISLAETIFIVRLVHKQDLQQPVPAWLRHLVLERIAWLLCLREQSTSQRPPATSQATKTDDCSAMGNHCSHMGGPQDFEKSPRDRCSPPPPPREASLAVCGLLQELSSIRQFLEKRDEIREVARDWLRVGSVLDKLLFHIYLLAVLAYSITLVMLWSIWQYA
Put plainly: Displacement of [3H]LY278584 from human 5HT3 receptor expressed in HEKT cell membranes after 1.5 hrs by liquid scintillation counting method. (In a radioligand displacement assay an active substance lowers the binding of a labelled ligand.)

Data set [2] concerns the target T2, 5-hydroxytryptamine receptor 2C (Homo sapiens, UniProt P28335).
T2 sequence (P28335 whole entry): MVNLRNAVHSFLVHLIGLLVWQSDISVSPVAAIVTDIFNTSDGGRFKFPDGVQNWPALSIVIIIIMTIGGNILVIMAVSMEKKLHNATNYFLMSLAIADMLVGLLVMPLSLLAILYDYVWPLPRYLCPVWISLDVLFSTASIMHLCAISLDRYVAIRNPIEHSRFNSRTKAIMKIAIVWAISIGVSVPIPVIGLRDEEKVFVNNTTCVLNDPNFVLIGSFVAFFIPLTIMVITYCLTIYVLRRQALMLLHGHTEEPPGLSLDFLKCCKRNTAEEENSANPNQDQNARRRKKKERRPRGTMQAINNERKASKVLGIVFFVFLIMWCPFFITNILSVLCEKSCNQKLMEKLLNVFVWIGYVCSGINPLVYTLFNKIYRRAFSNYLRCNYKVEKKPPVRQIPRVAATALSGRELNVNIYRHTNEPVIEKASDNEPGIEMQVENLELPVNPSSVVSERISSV
Put plainly: Displacement of [3H]LSD from human 5HT2C receptor expressed in HEKT cell membranes after 1.5 hrs by liquid scintillation counting method.

In data set [3] the target is T3, 5-hydroxytryptamine receptor 1A (Homo sapiens, UniProt P08908).
T3 sequence (P08908 whole entry): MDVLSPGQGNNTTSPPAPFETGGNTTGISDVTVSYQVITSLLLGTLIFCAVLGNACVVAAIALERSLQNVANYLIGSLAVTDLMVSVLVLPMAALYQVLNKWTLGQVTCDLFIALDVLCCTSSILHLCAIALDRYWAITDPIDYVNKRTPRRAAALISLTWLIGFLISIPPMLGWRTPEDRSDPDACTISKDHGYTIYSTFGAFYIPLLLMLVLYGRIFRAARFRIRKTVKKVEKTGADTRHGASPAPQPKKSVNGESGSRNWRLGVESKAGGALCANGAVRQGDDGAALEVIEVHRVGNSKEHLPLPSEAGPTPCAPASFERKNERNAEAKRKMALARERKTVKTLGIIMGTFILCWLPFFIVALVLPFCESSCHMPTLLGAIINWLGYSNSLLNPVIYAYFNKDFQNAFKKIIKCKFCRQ
Put plainly: Displacement of [3H]8-OH-DPAT from human 5HT1A receptor expressed in CHO cell membranes after 1.5 hrs by liquid scintillation counting method. The gist of the method:
(§1)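 Ki determination by radioligand displacement in triplicate. Reference radioligands: [3H]5-HT for 5-HT1E, [3H]8-OH-DPAT for 5-HT1A, [3H]GR127543 for 5-HT1B, [3H]LY278584 for 5-HT3.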

Data set [4] concerns the target T4, 5-hydroxytryptamine receptor 2B (Homo sapiens, UniProt P41595). Put plainly: Displacement of [3H]LSD from human 5HT2B receptor expressed in HEK cells membranes after 1.5 hrs by liquid scintillation counting method. Type of data set: cell membranes.
The nature of data set [5]: Half life of compound in fasted state simulated gastric fluid at pH 1.6. Type of data set: ADME.
Data set [6] addresses 5-hydroxytryptamine receptor 2A (Homo sapiens, UniProt P28223). Put plainly: Displacement of [3H]ketanserin from human 5HT2A receptor expressed in HEKT cell membranes after 1.5 hrs by liquid scintillation counting method. It counts as cell-based.
Data set [7] has as its target T4, 5-hydroxytryptamine receptor 2B. Put plainly: Antagonist activity at recombinant human 5-HT2B receptor expressed in CHOK1 cells assessed as inhibition of serotonin-induced calcium flux at 1 to 10 uM preincubated for 60 mins at 37 degC followed by incubation at room temperature for 15 mins and subsequent addition of serotonin and measured for 100 secs by fluorescence assay relative to control. It counts as functional, cell-based. The gist of the method:
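Calcium-flux functional assay in CHO-K1 cells stably expressing 5-HT2B. Compounds were screened at 10 μM and 1 μM, and the value is % inhibition of 5-HT2B activity. Run in triplicate.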
(In general: Calcium flux is commonly read through the fluorescence of an indicator in the cells.)

The nature of data set [8]: Apparent permeability across basolateral side to apical side in human Caco2 cells. It counts as ADME, cell-based. The following applies: Caco-2. Background: Passage across Caco-2 layers is used to estimate intestinal permeability.
Data set [9] is described as follows: Metabolic stability in human plasma assessed as compound remaining measured after 120 mins. It counts as ADME, cell-free. The following applies: read-out: Stability.
The target of data set [10] is 5-hydroxytryptamine receptor 1B (Homo sapiens, UniProt P28222). Put plainly: Displacement of [3H]GR127543 from human 5HT1B receptor expressed in HEK cell membranes after 1.5 hrs by liquid scintillation counting method. The gist of the method: as §1
Sequence of 5-hydroxytryptamine receptor 1B (P28222 whole entry): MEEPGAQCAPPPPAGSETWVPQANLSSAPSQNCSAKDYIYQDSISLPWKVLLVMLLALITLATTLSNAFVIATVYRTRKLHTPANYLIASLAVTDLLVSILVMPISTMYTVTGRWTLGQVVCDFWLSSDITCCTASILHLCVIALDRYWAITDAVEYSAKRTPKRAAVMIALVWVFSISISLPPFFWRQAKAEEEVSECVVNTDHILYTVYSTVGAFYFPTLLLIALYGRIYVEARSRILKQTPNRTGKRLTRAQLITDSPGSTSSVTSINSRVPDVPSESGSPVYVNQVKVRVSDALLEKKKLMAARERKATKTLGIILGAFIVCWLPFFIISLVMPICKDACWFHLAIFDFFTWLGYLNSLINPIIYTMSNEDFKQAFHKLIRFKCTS
Data set [11] in a line: Half life of compound in fasted state simulated intestinal fluid at pH 6.5. Type of data set: ADME.
Data set [12] has as its target 5-hydroxytryptamine receptor 1E (Homo sapiens, UniProt P28566). Put plainly: Displacement of [3H]5-HT from human 5HT1E receptor expressed in HEKT cell membranes after 1.5 hrs by liquid scintillation counting method. The gist of the method:
as §1

Data set [13] in a line: Apparent permeability across apical side to basolateral side in human Caco2 cells. Type of data set: ADME, cell-based. Conditions: Caco-2.
Data set [14] can be described thus: Half life in rat liver microsomes. It counts as ADME, microsome.
Data set [15] addresses T4, 5-hydroxytryptamine receptor 2B. Put plainly: Antagonist activity at recombinant human 5-HT2B receptor expressed in CHOK1 cells assessed as inhibition of serotonin-induced calcium flux preincubated for 60 mins at 37 degC followed by incubation at room temperature for 15 mins and subsequent addition of serotonin and measured for 100 secs in presence of human serum albumin by fluorescence assay. Type of data set: functional, cell-based. The gist of the method:
(§2)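 IC50 was measured in the CHO-K1/5-HT2B calcium-flux assay twice, once in buffer alone and once with 4% HSA added. The ratio compares the IC50 with HSA to the IC50 without it. Run in triplicate.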

The next data set concerns HepG2. Put plainly: Cytotoxicity against human HepG2 cells by MTT assay. Type of data set: cell-based.
In data set [16] the target is T4, 5-hydroxytryptamine receptor 2B. Put plainly: Antagonist activity at recombinant human 5-HT2B receptor expressed in CHOK1 cells assessed as inhibition of serotonin-induced calcium flux preincubated for 60 mins at 37 degC followed by incubation at room temperature for 15 mins and subsequent addition of serotonin and measured for 100 secs by fluorescence assay. It counts as functional, cell-based. The gist of the method: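 5-HT2B antagonist IC50 came from a dose-response curve in a calcium-flux assay in the CHO-K1/5-HT2B cell line. Run in triplicate.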

For a further data set, the species on record is Homo sapiens. Put plainly: Selectivity ratio of Ki for human 5HT1B receptor to Ki for human 5HT2B receptor. The gist of the method:
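Ki values from radioligand displacement run in triplicate, using [3H]GR127543 for 5-HT1B and [3H]LSD for 5-HT2B. The ratio compares the 5-HT1B Ki to the 5-HT2B Ki.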

The target in data set [17] is T4, 5-hydroxytryptamine receptor 2B. Put plainly: Ratio of IC50 for antagonist activity at recombinant human 5-HT2B receptor in presence of human serum albumin to IC50 for antagonist activity at recombinant human 5-HT2B receptor in absence of human serum albumin. The gist of the method:
as §2

T4 sequence (P41595 whole entry): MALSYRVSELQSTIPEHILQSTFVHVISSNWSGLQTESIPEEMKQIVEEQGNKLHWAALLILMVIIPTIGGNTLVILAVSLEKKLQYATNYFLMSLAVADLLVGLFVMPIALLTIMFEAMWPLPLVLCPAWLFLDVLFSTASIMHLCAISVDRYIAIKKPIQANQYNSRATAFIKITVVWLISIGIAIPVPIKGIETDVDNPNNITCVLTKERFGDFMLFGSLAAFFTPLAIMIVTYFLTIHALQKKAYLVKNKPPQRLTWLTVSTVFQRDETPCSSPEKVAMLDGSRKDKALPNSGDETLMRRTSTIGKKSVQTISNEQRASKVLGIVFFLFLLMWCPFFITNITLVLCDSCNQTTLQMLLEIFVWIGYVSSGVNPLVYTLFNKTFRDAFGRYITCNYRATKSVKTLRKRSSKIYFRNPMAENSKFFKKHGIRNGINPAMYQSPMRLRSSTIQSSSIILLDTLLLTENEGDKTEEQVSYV
Sequence of 5-hydroxytryptamine receptor 1E (P28566 whole entry): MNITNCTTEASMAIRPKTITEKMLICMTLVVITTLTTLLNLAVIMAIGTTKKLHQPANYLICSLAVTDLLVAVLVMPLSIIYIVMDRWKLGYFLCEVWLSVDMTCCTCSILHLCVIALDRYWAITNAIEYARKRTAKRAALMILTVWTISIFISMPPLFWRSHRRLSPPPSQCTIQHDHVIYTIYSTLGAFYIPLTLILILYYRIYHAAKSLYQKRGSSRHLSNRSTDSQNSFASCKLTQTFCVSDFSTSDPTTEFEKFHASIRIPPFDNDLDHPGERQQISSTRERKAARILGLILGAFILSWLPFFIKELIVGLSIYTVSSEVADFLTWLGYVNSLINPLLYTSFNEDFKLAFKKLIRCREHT
Sequence of 5-hydroxytryptamine receptor 2A (P28223 whole entry): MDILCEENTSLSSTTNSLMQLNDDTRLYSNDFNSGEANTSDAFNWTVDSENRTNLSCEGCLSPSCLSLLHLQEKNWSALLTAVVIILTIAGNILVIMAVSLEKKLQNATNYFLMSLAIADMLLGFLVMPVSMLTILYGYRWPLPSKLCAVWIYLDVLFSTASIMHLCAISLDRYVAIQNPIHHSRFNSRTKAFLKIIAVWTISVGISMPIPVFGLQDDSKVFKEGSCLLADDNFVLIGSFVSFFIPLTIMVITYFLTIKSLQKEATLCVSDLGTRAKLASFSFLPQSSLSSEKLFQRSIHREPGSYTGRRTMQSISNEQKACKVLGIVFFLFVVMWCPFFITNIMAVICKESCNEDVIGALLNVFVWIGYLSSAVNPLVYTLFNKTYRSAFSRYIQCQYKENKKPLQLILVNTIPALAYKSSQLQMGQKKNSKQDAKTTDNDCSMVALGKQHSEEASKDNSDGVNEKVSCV

Consider `O=C(NCCc1c[nH]c2ccccc12)C1CCN(C(=O)c2ccc(-c3ccccc3)cc2)CC1`, for which the inhibitory constant (Ki) in [1] is greater than 10000 nM; in data set [2], 473 nM; in data set [3], 603 nM; in data set [4] it was 4.5 nM; in data set [6] it was 2460 nM; in data set [10], 3410 nM. In addition, in data set [12], the Ki was greater than 10000 nM. Also, the half-life in data set [5] was 4.32 h; in [11] it was greater than 8.33 h; in [14], 2.98 h. The inhibition in data set [7] is greater than 95%. In data set [8], the apparent permeability from basolateral to apical (Papp B→A) stood at 32.8 ×10⁻⁶ cm/s. Moreover, the remaining at 2 h in data set [9] worked out at 97.4%. In addition, the Papp A→B in data set [13] was determined as 16.3 ×10⁻⁶ cm/s. Moreover, the IC50 was 18.7 nM in data set [15], greater than 50000 nM with HepG2 and 14.1 nM in [16].
On to `O=C(NCCc1c[nH]c2ccccc12)C1CCN(C(=O)c2ccccc2)CC1`, for which the inhibition constant Ki was greater than 10000 nM in data set [1]; 749 nM in data set [2]; 5400 nM in data set [3]; 79.3 nM in [4]; 5690 nM in data set [6]; 7600 nM in data set [10]. In data set [12], this compound gave an inhibition constant Ki greater than 10000 nM.
Take `Cc1nc2sccn2c(=O)c1CCN1CCC(=C(c2ccc(F)cc2)c2ccc(F)cc2)CC1` [RITANSERIN]: affinity in data set [2] was put at a Ki of 1.9 nM.
Take `O=C(NCc1ccccc1)C1CCN(C(=O)c2ccc(-c3ccccc3)cc2)CC1`: the Ki in data set [1] is greater than 10000 nM; in data set [2], 986 nM; in data set [3], 9390 nM; in data set [4], 569 nM; in data set [6], 6790 nM; in data set [10], 8590 nM. This compound yielded an inhibition constant Ki in data set [12] greater than 10000 nM. In addition, the Ratio Ki in the data set filed under Homo sapiens turned out to be 15.
Take `Cc1cc2c(cc1Cl)N(C(=O)Nc1ccnc3ccccc13)CC2`: the Ratio IC50 in data set [17] is 50.
In the case of `CC(C)c1cc(-c2ccc(F)c3ccccc23)nc(N)n1`, the Ratio IC50 in data set [17] was determined as 27.
As to `O=C(c1ccc(-c2ccccc2)cc1)N1CCC(c2nc3ccccc3[nH]2)CC1`, the Ratio IC50 in data set [17] was 500.
